Laboratory results taken from ChEMBL document CHEMBL4196180, “Semisynthesis of ω-Hydroxyalkylcarbonate Derivatives of Hydroxytyrosol as Antitrypanosome Agents” (J Nat Prod, 2018).

Legend:
[1] = tested on: Trypanosoma brucei brucei; test: Anti-parasitic activity against Trypanosoma brucei brucei 427 infected in human MRC5 cells assessed as reduction in parasite proliferation after 72 hrs by Alamar blue assay; type: functional, organism-based; settings: Trypanosoma brucei, 427, 72 h; in the assay text read “bloodstream forms” for “infected in human MRC5 cells”
Procedure, shortened: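 Bloodstream-form T. brucei brucei single-marker S427 (S16), grown in HMI-9 with 10% hiFBS at 37 °C, 5% CO2. Parasites seeded at 1 × 10^4 BSF/mL with increasing compound concentrations for 72 h at 37 °C, 5% CO2. Proliferation read by alamarBlue fluorescence (ex 550/em 590 nm); IC50 = 50% inhibition of parasite growth.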

[2] = tested on: Trypanosoma brucei brucei; test: Potency index, ratio of hydroxytyrosol IC50 to compound IC50 for Trypanosoma brucei brucei 427 […]; type: functional
Procedure, shortened: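 Activity gain calculated as IC50 of hydroxytyrosol against bloodstream-form T. brucei divided by IC50 of the derivative. Both come from the 72 h alamarBlue assay.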

[3] = Selectivity index, ratio of IC50 for MRC5 cells to IC50 for Trypanosoma brucei brucei 427 […]; type: toxicity, cell-based; settings: read-out: Ratio IC50
MRC5 = test: Cytotoxicity against human MRC5 cells assessed as inhibition of cell growth after 72 hrs by MTT assay; type: cell-based; settings: MRC5, 72 h
Procedure, shortened: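 MRC-5 lung fibroblasts kept in low-glucose DMEM with 10% hiFBS and penicillin/streptomycin at 37 °C, 5% CO2, 100% humidity. Cells trypsinized (0.25%), seeded at 5000 cells/well with increasing compound concentrations, incubated 72 h at 37 °C. MTT colorimetric read-out; IC50 = concentration inhibiting growth 50% vs untreated cells.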

[4] = tested on: Trypanosoma brucei brucei; test: Anti-parasitic activity against Trypanosoma brucei brucei 427 bloodstream forms assessed as reduction in parasite proliferation after 72 hrs by Alamar blue assay; settings: Trypanosoma brucei, 427, 72 h

IC50 [4] [µM]	Structure (SMILES)	IC50 [1] [µM]	Ratio IC50 [2]	selectivity ratio [3]	IC50 (MRC5) [µM]
–	O=C(OCCCCOC(=O)OCCc1ccc(OCc2ccccc2)c(OCc2ccccc2)c1)OCCc1ccc(OCc2ccccc2)c(OCc2ccccc2)c1	> 10	–	–	–
–	O=C(OCCCCCCOC(=O)OCCc1ccc(OCc2ccccc2)c(OCc2ccccc2)c1)OCCc1ccc(OCc2ccccc2)c(OCc2ccccc2)c1	8.1	5.9	–	–
–	O=C(OCCCCCCO)OCCc1ccc(O)c(O)c1	4.1	11.6	> 12	> 50
–	O=C(OCCCCOC(=O)OCCc1ccc(O)c(O)c1)OCCc1ccc(O)c(O)c1	4	12	> 13	> 50
–	CCCCCCCCCCCCOC(=O)OCCc1ccc(O)c(O)c1	1.1	44.4	12	12.4
5.7	O=C(OCCCCCCCCO)OCCc1ccc(OCc2ccccc2)c(OCc2ccccc2)c1	–	8.3	–	–
–	CCCCCCOC(=O)OCCc1ccc(OCc2ccccc2)c(OCc2ccccc2)c1	> 10	–	–	–
5.7	O=C(OCCOC(=O)OCCc1ccc(OCc2ccccc2)c(OCc2ccccc2)c1)OCCc1ccc(OCc2ccccc2)c(OCc2ccccc2)c1	–	8.4	–	–
–	CCCCCCOC(=O)OCCc1ccc(O)c(O)c1	0.2	263.9	62	11.2
–	O=C(OCCO)OCCc1ccc(O)c(O)c1	6.4	7.4	–	–
1.5	O=C(OCCCCCCCCO)OCCc1ccc(O)c(O)c1	–	32.8	> 35	> 50
–	O=C(OCCc1ccc(O)c(O)c1)OCCc1ccc(O)c(O)c1	1.3	37.1	> 39	> 50
–	CCCCCCCCCCCCCCCCOC(=O)OCCc1ccc(O)c(O)c1	6.2	7.7	–	–
–	O=C(OCCCCO)OCCc1ccc(OCc2ccccc2)c(OCc2ccccc2)c1	> 10	–	–	–
–	O=C(OCCCCCCOC(=O)OCCc1ccc(O)c(O)c1)OCCc1ccc(O)c(O)c1	2.1	22.6	> 24	> 50
–	O=C(OCCCCCCO)OCCc1ccc(OCc2ccccc2)c(OCc2ccccc2)c1	4.1	11.6	> 12	> 50
–	CCCCCCCCCCCCOC(=O)OCCc1ccc(OCc2ccccc2)c(OCc2ccccc2)c1	> 10	–	–	–
–	O=C(OCCCCO)OCCc1ccc(O)c(O)c1	> 10	–	–	–
–	O=C(OCCc1ccc(OCc2ccccc2)c(OCc2ccccc2)c1)OCCc1ccc(OCc2ccccc2)c(OCc2ccccc2)c1	> 10	–	–	–
0.5	CCCCCCCCOC(=O)OCCc1ccc(O)c(O)c1	–	89.6	72	37.9
–	O=C(OCCCCCCCCOC(=O)OCCc1ccc(OCc2ccccc2)c(OCc2ccccc2)c1)OCCc1ccc(OCc2ccccc2)c(OCc2ccccc2)c1	6.2	7.7	–	–
–	CCOC(=O)OCCc1ccc(O)c(O)c1	1.4	33.7	25	34.5
–	CCCCCCCCCCCCCCOC(=O)OCCc1ccc(O)c(O)c1	1.4	33.2	6	9.1
–	O=C(OCCO)OCCc1ccc(OCc2ccccc2)c(OCc2ccccc2)c1	9.4	5	–	–
–	O=C(OCCCCCCCCOC(=O)OCCc1ccc(O)c(O)c1)OCCc1ccc(O)c(O)c1	1	47.5	> 50	> 50
–	O=C(OCCOC(=O)OCCc1ccc(O)c(O)c1)OCCc1ccc(O)c(O)c1	3.8	12.6	> 13	> 50
–	CCCCOC(=O)OCCc1ccc(O)c(O)c1	7.2	6.6	–	–
